Data taken from ChEMBL document CHEMBL2034825, “Chemical syntheses and in vitro antibacterial activity of two desferrioxamine B-ciprofloxacin conjugates with potential esterase and phosphatase triggered drug release linkers” (2012).
≈ marks a conversion by molar mass, not a printed value.

Key:
Escherichia coli [1] = experiment: Antibacterial activity against Escherichia coli X580 assessed as partially clear inhibition zone at 50 uL of 0.2 mM solution of compound dissolved in 1:9 DMSO/MeOH measured after 24 hrs by agar well diffusion method; type: functional
How it was run: (§1)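 Agar well diffusion. 50 µL of a 0.2 mM solution in 1:9 DMSO/MeOH was filled into 9 mm wells in nutrient agar or Mueller Hinton II agar. Plates were incubated 24 h at 37 °C before inhibition zones were read. Zones were scored as partially clear (p, colonies in zone) or unclear (P, many colonies in zone).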

Pseudomonas aeruginosa [2] = experiment: Antibacterial activity against Pseudomonas aeruginosa K799/61 assessed as unclear inhibition zone at 50 uL of 0.2 mM solution of compound dissolved in 1:9 DMSO/MeOH measured after 24 hrs by agar well diffusion method; type: functional; how it was run: as §1
Pseudomonas aeruginosa [3] = experiment: Antibacterial activity against wild type Pseudomonas aeruginosa K799 at 50 uL of 0.2 mM solution of compound dissolved in 1:9 DMSO/MeOH measured after 24 hrs by agar well diffusion method; type: functional; how it was run: as §1
Micrococcus luteus [4] = experiment: Antibacterial activity against Micrococcus luteus ATCC 10240 at 50 uL of 0.2 mM solution of compound dissolved in 1:9 DMSO/MeOH measured after 24 hrs by agar well diffusion method; type: functional; how it was run: as §1
Bacillus subtilis [5] = experiment: Antibacterial activity against Bacillus subtilis ATCC 6633 at 50 uL of 0.2 mM solution of compound dissolved in 1:9 DMSO/MeOH measured after 24 hrs by agar well diffusion method; type: functional; how it was run: as §1
Staphylococcus aureus [6] = experiment: Antibacterial activity against Staphylococcus aureus SG 511 at 50 uL of 0.2 mM solution of compound dissolved in 1:9 DMSO/MeOH measured after 24 hrs by agar well diffusion method; type: functional; how it was run: as §1
Escherichia coli [7] = experiment: Antibacterial activity against Escherichia coli X580 at 50 uL of 0.2 mM solution of compound dissolved in 1:9 DMSO/MeOH measured after 24 hrs by agar well diffusion method; type: functional; how it was run: as §1
Pseudomonas aeruginosa [8] = experiment: Antibacterial activity against Pseudomonas aeruginosa K799/61 at 50 uL of 0.2 mM solution of compound dissolved in 1:9 DMSO/MeOH measured after 24 hrs by agar well diffusion method; type: functional; how it was run: as §1
Enterococcus faecium = experiment: Antibacterial activity against Enterococcus faecium NCTC 7171 by broth microdilution method; type: functional
How it was run: (§2)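 MIC90 (µM) by broth microdilution in Mueller-Hinton broth No.2 (MHII) following CLSI guidelines. End point read visually. Each compound tested in triplicate.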

Staphylococcus aureus [9] = experiment: microbe, parasite or virus in culture; conditions: SG 511, 24 h, read-out: DIZ
Klebsiella pneumoniae = experiment: Antibacterial activity against Klebsiella pneumoniae ATCC 700603 by broth microdilution method; type: functional; how it was run: as §2
Bacillus subtilis [10] = experiment: microbe, parasite or virus in culture; conditions: ATCC 6633, 24 h, read-out: DIZ
Pseudomonas aeruginosa [11] = experiment: microbe, parasite or virus in culture; conditions: K799, 24 h, read-out: DIZ
Pseudomonas aeruginosa [12] = experiment: microbe, parasite or virus in culture; conditions: K799/61, 24 h, read-out: DIZ
Acinetobacter baumannii = experiment: Antibacterial activity against Acinetobacter baumannii ATCC 17961 by broth microdilution method; type: functional; how it was run: as §2
Escherichia coli [13] = experiment: Antibacterial activity against Escherichia coli ATCC 25922 by broth microdilution method; type: functional; how it was run: as §2
Klebsiella aerogenes = experiment: Antibacterial activity against Enterobacter aerogenes ATCC 35029 by broth microdilution method; type: functional; how it was run: as §2
Pseudomonas aeruginosa [14] = experiment: microbe, parasite or virus in culture; conditions: K799/61, 24 h, read-out: DIZ; remark: listed apart in the source
Pseudomonas aeruginosa [15] = experiment: Antibacterial activity against Pseudomonas aeruginosa ATCC 27853 by broth microdilution method; type: functional; how it was run: as §2
Micrococcus luteus [16] = experiment: Antibacterial activity against Micrococcus luteus ATCC 10240 assessed as unclear inhibition zone at 5 ug/mL after 24 hrs by agar well diffusion method; type: functional; conditions: ATCC 10240, 24 h, read-out: DIZ
How it was run: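 Agar well diffusion with ciprofloxacin dissolved in H2O, tested at 5, 1.66 or […]. Solution was loaded into 9 mm wells in nutrient agar or Mueller Hinton II agar. Inhibition zones were read after 24 h at 37 °C. A zone was scored as P when unclear, with many colonies inside.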

Escherichia coli [17] = experiment: Antibacterial activity against Escherichia coli X580 at 0.33 ug/mL after 24 hrs by agar well diffusion method; conditions: X580, 24 h, read-out: DIZ
Pseudomonas aeruginosa [18] = experiment: Antibacterial activity against Pseudomonas aeruginosa K799/61 assessed as partially clear inhibition zone at 50 uL of 0.2 mM solution of compound dissolved in 1:9 DMSO/MeOH measured after 24 hrs by agar well diffusion method; type: functional; how it was run: as §1
Staphylococcus aureus [19] = experiment: Antibacterial activity against Staphylococcus aureus ATCC 29213 by broth microdilution method; type: functional; how it was run: as §2

Compound	diameter of the inhibition zone (DIZ) (Pseudomonas aeruginosa [3]) [mm]	diameter of the inhibition zone (DIZ) (Micrococcus luteus [4]) [mm]	diameter of the inhibition zone (DIZ) (Bacillus subtilis [5]) [mm]	diameter of the inhibition zone (DIZ) (Staphylococcus aureus [6]) [mm]	diameter of the inhibition zone (DIZ) (Escherichia coli [7]) [mm]	diameter of the inhibition zone (DIZ) (Pseudomonas aeruginosa [8]) [mm]	MIC90 (Enterococcus faecium) [µM]	MIC90 (Klebsiella pneumoniae) [µM]	MIC90 (Acinetobacter baumannii) [µM]	MIC90 (Escherichia coli [13]) [µM]	MIC90 (Klebsiella aerogenes) [µM]	MIC90 (Pseudomonas aeruginosa [15]) [µM]	further results
CC(=O)N(O)CCCCCNC(=O)CCC(=O)N(O)CCCCCNC(=O)CCC(=O)N(O)CCCCCNC(=O)CCC(=O)N1CCN(c2cc3c(cc2F)c(=O)c(C(=O)O)cn3C2CC2)CC1	0	0	21	18	30	–	–	–	–	–	–	–	diameter of the inhibition zone (DIZ) (Escherichia coli [1]): 33 mm; diameter of the inhibition zone (DIZ) (Pseudomonas aeruginosa [2]): 26 mm
CC(=O)N(O)CCCCCNC(=O)CCC(=O)N(O)CCCCCNC(=O)CCC(=O)N(O)CCCCCNC(=O)CCC(=O)Oc1c(C)cc(OP(=O)(O)O)c(C(C)(C)CC(=O)N2CCN(c3cc4c(cc3F)c(=O)c(C(=O)O)cn4C3CC3)CC2)c1C	0	0	0	0	21	0	–	–	–	–	–	–	–
O=C(O)c1cn(C2CC2)c2cc(N3CCNCC3)c(F)cc2c1=O [CIPROFLOXACIN]	–	–	–	–	–	–	8 (≈ 2.65 µg/mL)	0.25 (≈ 0.0828 µg/mL)	0.25 (≈ 0.0828 µg/mL)	< 0.015	< 0.015	0.25 (≈ 0.0828 µg/mL)	zone of inhibition at 5 µg/mL (Staphylococcus aureus [9]): 28 mm; zone of inhibition at 1.66 µg/mL (Bacillus subtilis [10]): 28 mm; zone of inhibition at 1.66 µg/mL (Pseudomonas aeruginosa [11]): 21 mm; zone of inhibition at 1.66 µg/mL (Pseudomonas aeruginosa [12]): 32 mm; zone of inhibition at 1.66 µg/mL (Pseudomonas aeruginosa [14]): 24 mm; zone of inhibition at 5 µg/mL (Micrococcus luteus [16]): 12 mm; zone of inhibition at 0.33 µg/mL (Escherichia coli [17]): 31 mm
CC(=O)N(O)CCCCCNC(=O)CCC(=O)N(O)CCCCCNC(=O)CCC(=O)N(O)CCCCCNC(=O)CCC(=O)Oc1cc(C)cc(C)c1C(C)(C)CC(=O)N1CCN(c2cc3c(cc2F)c(=O)c(C(=O)O)cn3C2CC2)CC1	26	0	26	16	29	27	> 128	16 (≈ 18.9 µg/mL)	8 (≈ 9.43 µg/mL)	1 (≈ 1.18 µg/mL)	1 (≈ 1.18 µg/mL)	8 (≈ 9.43 µg/mL)	diameter of the inhibition zone (DIZ) (Pseudomonas aeruginosa [18]): 37 mm; MIC90 (Staphylococcus aureus [19]): 32 µM (≈ 37.7 µg/mL)
